Data taken from ChEMBL document CHEMBL1125274, “Persistent binding of fatty acyl derivatives of naltrexamine to opioid receptors” (J Med Chem, 1991).

Experiments:
[1] = target: T1, Opioid receptor (Mus musculus) (UniProt P42866+P32300+P33534); assay: (§1) Inhibition of [3H]dihydromorphine binding to mouse brain membranes as percentage of Opioid receptor occupancy
[2] = target: T1, Opioid receptor (Mus musculus); assay: as §1; remark: listed apart in the source
[3] = target: T1, Opioid receptor (Mus musculus); assay: Binding to mouse brain membranes expressed as percentage of Opioid receptors occupancy determined from difference in specific binding of [3H]dihydromorphine obtained prewashed.; details: Membrane
Outline: (§2)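 Applies to membranes washed before ligand exposure. Mouse brain membranes in Hepes buffer pH 7.4 are incubated with ligand for 30 min at 25 °C. Occupancy is taken from the reduction in specific binding of [3H]dihydromorphine (2 nM final, 20 min at 25 °C; nonspecific binding with 1 µM naltrexone) versus a ligand-free control. Mean ± SD of triplicates.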

[4] = target: T1, Opioid receptor (Mus musculus); assay: Binding to mouse brain membranes expressed as percentage of Opioid receptors occupancy determined from difference in specific binding of [3H]dihydromorphine obtained after 10 wash procedures; details: Membrane
Outline: (§3)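 Male mouse brain (minus cerebellum) membranes in pH 7.4 Hepes buffer are exposed to ligand for 30 min at 25 °C, then centrifuged and washed 10 times (resuspended in Hepes, 10 min at 37 °C, recentrifuged). Pellets are labelled with 2 nM final [3H]dihydromorphine for 20 min at 25 °C; 1 µM naltrexone defines nonspecific binding. Occupancy is the loss of specific binding versus a ligand-free control treated identically, counted by scintillation. Mean ± SD of triplicates.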

[5] = target: T1, Opioid receptor (Mus musculus); assay: Binding to mouse brain membranes expressed as percentage of receptor occupancy determined from difference in specific binding of [3H]dihydromorphine obtained after 3 wash procedures.; details: Membrane
Outline: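 Mouse forebrain membranes in Hepes buffer, pH 7.4, are incubated with ligand for 30 min at 25 °C, then given 3 wash cycles, each a 10 min resuspension at 37 °C followed by centrifugation. Residual occupancy is measured with 2 nM [3H]dihydromorphine (20 min, 25 °C; nonspecific binding with 1 µM naltrexone) as the drop in specific binding relative to a washed control without ligand. Mean ± SD, triplicate.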

[6] = target: T1, Opioid receptor (Mus musculus); assay: Binding to mouse brain membranes expressed as percentage of receptor occupancy determined from difference in specific binding of [3H]dihydromorphine obtained prewashed.; details: Membrane; outline: as §2
[7] = target: T1, Opioid receptor (Mus musculus); assay: Binding to mouse brain membranes expressed as percentage of receptor occupancy determined from difference in specific binding of [3H]dihydromorphine obtained after 10 wash procedures.; details: Membrane; outline: as §3
[8] = target: T1, Opioid receptor (Mus musculus); assay: Binding to mouse brain membranes expressed as percentage of receptor occupancy determined from difference in specific binding of [3H]dihydromorphine obtained after 5 wash procedures.; details: Membrane
Outline: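 Ligand pretreatment of male mouse brain membranes runs 30 min at 25 °C, followed by 5 washes in Hepes buffer pH 7.4 (10 min at 37 °C each, then recentrifuged). Specific binding of 2 nM [3H]dihydromorphine (20 min at 25 °C, minus binding with 1 µM naltrexone) is compared with an identically washed ligand-free control to give percent occupancy. Triplicate, mean ± SD.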

T1 sequence (P32300 whole entry, looked up): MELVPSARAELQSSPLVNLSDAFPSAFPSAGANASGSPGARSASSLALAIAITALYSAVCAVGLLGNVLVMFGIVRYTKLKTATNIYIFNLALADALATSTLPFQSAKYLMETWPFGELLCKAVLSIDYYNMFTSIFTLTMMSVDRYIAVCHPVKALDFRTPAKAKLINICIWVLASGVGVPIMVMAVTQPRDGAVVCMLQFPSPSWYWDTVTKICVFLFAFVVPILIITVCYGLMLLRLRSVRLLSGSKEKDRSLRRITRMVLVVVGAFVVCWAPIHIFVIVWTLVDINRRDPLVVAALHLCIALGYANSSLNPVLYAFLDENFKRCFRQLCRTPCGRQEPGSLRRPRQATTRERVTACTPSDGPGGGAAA
T1 sequence (P33534 whole entry, looked up): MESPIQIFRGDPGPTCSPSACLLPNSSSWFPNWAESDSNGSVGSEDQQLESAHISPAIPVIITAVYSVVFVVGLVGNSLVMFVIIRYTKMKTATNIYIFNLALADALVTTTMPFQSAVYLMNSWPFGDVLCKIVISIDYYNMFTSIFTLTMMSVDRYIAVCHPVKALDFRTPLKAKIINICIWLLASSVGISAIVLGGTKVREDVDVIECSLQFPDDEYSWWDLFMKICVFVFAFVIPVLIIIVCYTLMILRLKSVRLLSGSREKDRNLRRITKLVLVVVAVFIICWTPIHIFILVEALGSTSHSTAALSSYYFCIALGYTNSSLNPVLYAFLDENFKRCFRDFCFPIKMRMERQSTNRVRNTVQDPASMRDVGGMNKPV
T1 sequence (P42866 whole entry, looked up): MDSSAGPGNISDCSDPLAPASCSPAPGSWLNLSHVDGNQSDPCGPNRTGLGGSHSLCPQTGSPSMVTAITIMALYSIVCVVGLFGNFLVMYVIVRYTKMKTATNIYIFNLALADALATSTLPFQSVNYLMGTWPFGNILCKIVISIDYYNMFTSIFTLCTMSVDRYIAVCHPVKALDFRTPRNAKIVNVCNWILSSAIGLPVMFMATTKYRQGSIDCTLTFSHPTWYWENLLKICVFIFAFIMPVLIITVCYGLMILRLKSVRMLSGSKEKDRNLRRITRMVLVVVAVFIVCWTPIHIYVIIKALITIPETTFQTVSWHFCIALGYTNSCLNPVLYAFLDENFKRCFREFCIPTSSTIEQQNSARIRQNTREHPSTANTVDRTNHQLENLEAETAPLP

With CCCCCCCCCCCCCCCCCC(=O)NN[C@@H]1CC[C@@]2(O)[C@H]3Cc4ccc(O)c5c4[C@@]2(CCN3CC2CC2)[C@H]1O5 the Receptor occupancy [1] was 38% and the Receptor occupancy [2] was 4%.

CCCCCCCCCCCCCCCCCC(=O)N[C@@H]1CC[C@@]2(O)[C@H]3Cc4ccc(O)c5c4[C@@]2(CCN3CC2CC2)[C@H]1O5 gave a Receptor occupancy [1] of 89%, a Receptor occupancy [3] of 34% and a Receptor occupancy [4] of 2%. It also gave a Receptor occupancy [2] of 48%.

For CCCCCCCCCCCCCCCC(=O)NN[C@@H]1CC[C@@]2(O)[C@H]3Cc4ccc(O)c5c4[C@@]2(CCN3CC2CC2)[C@H]1O5, the Receptor occupancy [1] was 33% and the Receptor occupancy [2] was 2%.

With CCCCCCCCCCCCCCCC(=O)N[C@H]1CC[C@@]2(O)[C@H]3Cc4ccc(O)c5c4[C@@]2(CCN3CC2CC2)[C@H]1O5 the Receptor occupancy [5] was 85%, the Receptor occupancy [6] was 24% and the Receptor occupancy [7] was 3%. It also gave a Receptor occupancy [8] of 35%.

CCCCC/C=C/C/C=C/CCCCCCCC(=O)N[C@@H]1CC[C@@]2(O)[C@H]3Cc4ccc(O)c5c4[C@@]2(CCN3CC2CC2)[C@H]1O5 showed a Receptor occupancy [1] of 94%, a Receptor occupancy [3] of 84% and a Receptor occupancy [4] of 53%. It also gave a Receptor occupancy [2] of 96%.

Work on CC/C=C/C/C=C/C/C=C/CCCCCCCC(=O)N[C@H]1CC[C@@]2(O)[C@H]3Cc4ccc(O)c5c4[C@@]2(CCN3CC2CC2)[C@H]1O5 yielded a Receptor occupancy [1] of 94%, a Receptor occupancy [3] of 69% and a Receptor occupancy [4] of 84%. For the same compound, the Receptor occupancy [2] was 89%.

With CCCCCCCC/C=C/CCCCCCCC(=O)N[C@@H]1CC[C@@]2(O)[C@H]3Cc4ccc(O)c5c4[C@@]2(CCN3CC2CC2)[C@H]1O5 the Receptor occupancy [1] was 95%, the Receptor occupancy [3] was 64% and the Receptor occupancy [4] was 32%. For the same compound, the Receptor occupancy [2] was 93%.

With CC/C=C/C/C=C/C/C=C/CCCCCCCC(=O)NN[C@@H]1CC[C@@]2(O)[C@H]3Cc4ccc(O)c5c4[C@@]2(CCN3CC2CC2)[C@H]1O5 the Receptor occupancy [1] was 93%, the Receptor occupancy [4] was 38% and the Receptor occupancy [2] was 46%.

For CC(=O)N[C@@H]1CC[C@@]2(O)[C@H]3Cc4ccc(O)c5c4[C@@]2(CCN3CC2CC2)[C@H]1O5, the Receptor occupancy [5] was 4%.

CC/C=C/C/C=C/C/C=C/CCCCCCCC(=O)N[C@@H]1CC[C@@]2(O)[C@H]3Cc4ccc(O)c5c4[C@@]2(CCN3CC2CC2)[C@H]1O5 gave a Receptor occupancy [1] of 92%, a Receptor occupancy [3] of 85% and a Receptor occupancy [4] of 86%. For the same compound, the Receptor occupancy [2] was 95%.

Oc1ccc2c3c1O[C@H]1/C(=N\N=C4/CC[C@@]5(O)[C@H]6Cc7ccc(O)c8c7[C@@]5(CCN6CC5CC5)[C@H]4O8)CC[C@@]4(O)[C@@H](C2)N(CC2CC2)CC[C@]314 gave a Receptor occupancy [5] of 35%, a Receptor occupancy [7] of 2% and a Receptor occupancy [8] of -1%.

CC(=O)N[C@H]1CC[C@@]2(O)[C@H]3Cc4ccc(O)c5c4[C@@]2(CCN3CC2CC2)[C@H]1O5 was tested, and the Receptor occupancy [5] was 2%.

In the case of CCCCC/C=C/C/C=C/CCCCCCCC(=O)N[C@H]1CC[C@@]2(O)[C@H]3Cc4ccc(O)c5c4[C@@]2(CCN3CC2CC2)[C@H]1O5, the Receptor occupancy [1] is reported as 93%, the Receptor occupancy [3] is reported as 73% and the Receptor occupancy [4] is reported as 46%. The Receptor occupancy [2] was 93%.

CCCCCCCC/C=C/CCCCCCCC(=O)N[C@H]1CC[C@@]2(O)[C@H]3Cc4ccc(O)c5c4[C@@]2(CCN3CC2CC2)[C@H]1O5 was tested, and the Receptor occupancy [1] was 98%, the Receptor occupancy [3] was 42% and the Receptor occupancy [4] was 21%. For the same compound, the Receptor occupancy [2] was 54%.

Work on CCCCCCCCCCCCCCCCCC(=O)N[C@H]1CC[C@@]2(O)[C@H]3Cc4ccc(O)c5c4[C@@]2(CCN3CC2CC2)[C@H]1O5 yielded a Receptor occupancy [1] of 77%, a Receptor occupancy [3] of 18% and a Receptor occupancy [4] of 6%. The Receptor occupancy [2] was 42%.

Work on CCCCCCCCCCCCCCCC(=O)N[C@@H]1CC[C@@]2(O)[C@H]3Cc4ccc(O)c5c4[C@@]2(CCN3CC2CC2)[C@H]1O5 yielded a Receptor occupancy [1] of 93%, a Receptor occupancy [3] of 38% and a Receptor occupancy [4] of 2%. The Receptor occupancy [2] was 58%.
